# From ChEMBL document CHEMBL1921697, “Antifungal activity of 2α,3β-functionalized steroids stereoselectively increases with the addition of oligosaccharides” (Bioorg Med Chem Lett, 2011)
# Tests used:
# [1] = tested on: Nakaseomyces glabratus; test: Antifungal activity against Candida glabrata ATCC 48435 assessed as growth inhibition after 48 hrs by broth microdilution relative to control; assay type: functional
# Outline: (§1)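 Broth microdilution against yeast; incubation at 35 °C for 48 h. Growth read by visual turbidity versus antifungal-free control wells and by absorbance at 530 nm. MIC₅₀ taken as the lowest level giving a prominent visual decrease in turbidity plus >50% growth reduction versus no-antifungal controls. Values in µg/mL; partial inhibition (e.g. 25%) noted where below threshold.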
# [2] = tested on: Cryptococcus neoformans; test: Antifungal activity against Cryptococcus neoformans ATCC 36556 assessed as growth inhibition after 48 hrs by broth microdilution relative to control; assay type: functional; outline: as §1
# [3] = tested on: Candida albicans; test: Antifungal activity against Candida albicans ATCC 10231 assessed as growth inhibition after 48 hrs by broth microdilution relative to control; assay type: functional; outline: as §1
# [4] = tested on: Cryptococcus neoformans; test: Antifungal activity against Cryptococcus neoformans ATCC 36556 after 48 hrs by broth microdilution technique; assay type: functional; conditions: ATCC 36556, 48 h; outline: as §1
# [5] = tested on: Nakaseomyces glabratus; test: Antifungal activity against Candida glabrata ATCC 48435 after 48 hrs by broth microdilution technique; assay type: functional; conditions: ATCC 48435, 48 h; outline: as §1
# [6] = tested on: Vero; test: Cytotoxicity against african green monkey Vero cells after 24 hrs by MTT assay; assay type: cell-based; conditions: chlorocebus sabaeus
# Outline: (§2)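 Tetrazolium (MTT-type) proliferation assay on noncancerous Vero and rabbit skin cells. Compounds diluted in media to 200, 100, 50 and 25 µg/ml; 24 h exposure at 37 °C, 5% CO₂. Dye added for 1–4 h, then stop solution 1 h at room temperature; formazan read at 570 nm. Viability given as % of 1% DMSO no-drug wells; saponin as cell-death control; triplicate, mean ± SD.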
# [7] = Cytotoxicity against Sylvilagus floridanus CCL68 cells after 24 hrs by MTT assay; assay type: cell-based; outline: as §2
MIC50 [4] [µg/mL],MIC50 [5] [µg/mL],SMILES,growth inhibition (GI) [1] [%],growth inhibition (GI) [2] [%],growth inhibition (GI) [3] [%],Activity [6],Activity [7]
–,–,CC(C)CCC[C@@H](C)[C@H]1CC[C@H]2[C@@H]3CC[C@H]4C[C@@H](O)CC[C@]4(C)[C@H]3CC[C@]12C,<50,<50,<50,–,–
32,–,CC(C)CCC[C@@H](C)[C@H]1CC[C@H]2[C@@H]3CC[C@H]4C[C@@H](O)[C@H](O)C[C@]4(C)[C@H]3CC[C@]12C,<50,25,<50,–,–
–,–,CC(C)CCC[C@@H](C)[C@H]1CC[C@H]2[C@@H]3CC[C@H]4C[C@@H](O[C@H]5O[C@H](CO)[C@@H](O)[C@H](O)[C@H]5O)CC[C@]4(C)[C@H]3CC[C@]12C,<50,<50,<50,–,–
–,–,CC(C)CCC[C@@H](C)[C@H]1CC[C@H]2[C@@H]3CC[C@H]4C[C@@H](O[C@@H]5O[C@H](CO)[C@@H](O)[C@H](O)[C@H]5O)CC[C@]4(C)[C@H]3CC[C@]12C,<50,<50,<50,–,–
–,–,CC(C)CCC[C@@H](C)[C@H]1CC[C@H]2[C@@H]3CC[C@H]4C[C@@H](O[C@H]5O[C@H](CO)[C@@H](O[C@H]6O[C@H](CO)[C@@H](O)[C@H](O)[C@H]6O)[C@H](O)[C@H]5O)CC[C@]4(C)[C@H]3CC[C@]12C,<50,<50,<50,–,–
4,4,CC(C)CCC[C@@H](C)[C@H]1CC[C@H]2[C@@H]3CC[C@H]4C[C@@H](O[C@@H]5O[C@H](CO)[C@@H](O[C@H]6O[C@H](CO)[C@@H](O)[C@H](O)[C@H]6O)[C@H](O)[C@H]5O)CC[C@]4(C)[C@H]3CC[C@]12C,–,–,<50,Non-toxic,Non-toxic
> 125,> 125,CC(C)CCC[C@@H](C)[C@H]1CC[C@H]2[C@@H]3CC[C@H]4C[C@@H](O[C@@H]5O[C@H](CO)[C@@H](O[C@@H]6O[C@H](CO)[C@@H](O)[C@H](O)[C@H]6O)[C@H](O)[C@H]5O)CC[C@]4(C)[C@H]3CC[C@]12C,–,–,<50,–,–
–,–,CC(C)CCC[C@@H](C)[C@H]1CC[C@H]2[C@@H]3CC[C@H]4C[C@@H](O[C@H]5O[C@H](CO)[C@@H](O)[C@H](O)[C@H]5O)[C@H](O)C[C@]4(C)[C@H]3CC[C@]12C,<50,<50,<50,–,–
–,–,CC(C)CCC[C@@H](C)[C@H]1CC[C@H]2[C@@H]3CC[C@H]4C[C@@H](O[C@@H]5O[C@H](CO)[C@@H](O)[C@H](O)[C@H]5O)[C@H](O)C[C@]4(C)[C@H]3CC[C@]12C,<50,<50,<50,–,–
–,–,CC(C)CCC[C@@H](C)[C@H]1CC[C@H]2[C@@H]3CC[C@H]4C[C@@H](O[C@H]5O[C@H](CO)[C@@H](O[C@H]6O[C@H](CO)[C@@H](O)[C@H](O)[C@H]6O)[C@H](O)[C@H]5O)[C@H](O)C[C@]4(C)[C@H]3CC[C@]12C,<50,<50,<50,–,–
32,–,CC(C)CCC[C@@H](C)[C@H]1CC[C@H]2[C@@H]3CC[C@H]4C[C@@H](O[C@@H]5O[C@H](CO)[C@@H](O[C@H]6O[C@H](CO)[C@@H](O)[C@H](O)[C@H]6O)[C@H](O)[C@H]5O)[C@H](O)C[C@]4(C)[C@H]3CC[C@]12C,<50,–,<50,–,–
4,8,CC(C)CCC[C@@H](C)[C@H]1CC[C@H]2[C@@H]3CC[C@H]4C[C@@H](O[C@@H]5O[C@H](CO)[C@@H](O[C@@H]6O[C@H](CO)[C@@H](O)[C@H](O)[C@H]6O)[C@H](O)[C@H]5O)[C@H](O)C[C@]4(C)[C@H]3CC[C@]12C,–,–,<50,Toxic,Toxic
–,–,C[C@@H]1CC[C@@]2(OC1)O[C@H]1C[C@H]3[C@@H]4CC[C@H]5C[C@@H](O[C@H]6O[C@H](CO)[C@@H](O)[C@H](O)[C@H]6O)[C@H](O)C[C@]5(C)[C@H]4CC[C@]3(C)[C@H]1[C@@H]2C,<50,<50,<50,–,–
–,–,C[C@@H]1CC[C@]2(C[C@H]3C[C@H]4[C@@H]5CC[C@H]6C[C@@H](O[C@@H]7O[C@H](CO)[C@@H](O)[C@H](O)[C@H]7O)[C@H](O)C[C@]6(C)[C@H]5CC[C@]4(C)[C@H]3[C@@H]2C)OC1,<50,<50,<50,–,–
–,–,C[C@@H]1CC[C@]2(C[C@H]3C[C@H]4[C@@H]5CC[C@H]6C[C@@H](O[C@H]7O[C@H](CO)[C@@H](O[C@H]8O[C@H](CO)[C@@H](O)[C@H](O)[C@H]8O)[C@H](O)[C@H]7O)[C@H](O)C[C@]6(C)[C@H]5CC[C@]4(C)[C@H]3[C@@H]2C)OC1,<50,<50,<50,–,–
–,–,C[C@@H]1CC[C@]2(C[C@H]3C[C@H]4[C@@H]5CC[C@H]6C[C@@H](O[C@@H]7O[C@H](CO)[C@@H](O[C@@H]8O[C@H](CO)[C@@H](O)[C@H](O)[C@H]8O)[C@H](O)[C@H]7O)[C@H](O)C[C@]6(C)[C@H]5CC[C@]4(C)[C@H]3[C@@H]2C)OC1,–,–,–,Non-toxic,Non-toxic
